Laboratory results as given in ChEMBL document CHEMBL1165966, “ppGpp analogues inhibit synthetase activity of Rel proteins from Gram-negative and Gram-positive bacteria” (Bioorg Med Chem, 2010).
Changes are numbered by the printed parent chain. Activity calls are given as the source filed them. The calls are words filed in the database; no cut-off is given here.

Assays:
[1] = biological target: T1, Bifunctional (p)ppGpp synthase/hydrolase RelA (Streptococcus dysgalactiae subsp. equisimilis) (UniProt Q54089); experiment: Inhibition of synthetic activity of Streptococcus equisimilis RelA assessed as inhibition of (p)ppGpp accumulation at 5 to 10 mM after 5 mins
T1 sequence (whole entry): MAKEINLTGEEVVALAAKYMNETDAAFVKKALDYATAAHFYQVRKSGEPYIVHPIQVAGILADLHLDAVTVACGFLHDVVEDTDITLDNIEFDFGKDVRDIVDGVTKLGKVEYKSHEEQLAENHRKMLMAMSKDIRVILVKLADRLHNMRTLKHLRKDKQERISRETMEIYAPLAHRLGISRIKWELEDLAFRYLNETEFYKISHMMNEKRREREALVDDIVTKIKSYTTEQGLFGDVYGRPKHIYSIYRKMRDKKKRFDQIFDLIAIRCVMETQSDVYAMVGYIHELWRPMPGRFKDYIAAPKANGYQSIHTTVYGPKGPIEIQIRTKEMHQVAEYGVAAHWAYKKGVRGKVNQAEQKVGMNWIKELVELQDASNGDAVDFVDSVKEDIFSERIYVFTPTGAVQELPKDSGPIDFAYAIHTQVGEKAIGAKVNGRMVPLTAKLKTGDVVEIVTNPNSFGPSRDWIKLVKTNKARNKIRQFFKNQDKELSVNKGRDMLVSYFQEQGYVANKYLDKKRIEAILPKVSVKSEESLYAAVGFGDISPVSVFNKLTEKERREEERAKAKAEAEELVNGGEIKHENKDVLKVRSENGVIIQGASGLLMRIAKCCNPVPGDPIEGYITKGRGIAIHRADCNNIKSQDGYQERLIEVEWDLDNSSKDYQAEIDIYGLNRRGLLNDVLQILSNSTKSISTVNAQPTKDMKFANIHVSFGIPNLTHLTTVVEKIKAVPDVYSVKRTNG

[2] = biological target: T2, GTP pyrophosphokinase (Escherichia coli K-12) (UniProt P0AG20); experiment: Inhibition of synthetic activity of Escherichia coli RelA assessed as inhibition of (p)ppGpp accumulation at 5 to 10 mM after 60 mins
T2 sequence (whole entry): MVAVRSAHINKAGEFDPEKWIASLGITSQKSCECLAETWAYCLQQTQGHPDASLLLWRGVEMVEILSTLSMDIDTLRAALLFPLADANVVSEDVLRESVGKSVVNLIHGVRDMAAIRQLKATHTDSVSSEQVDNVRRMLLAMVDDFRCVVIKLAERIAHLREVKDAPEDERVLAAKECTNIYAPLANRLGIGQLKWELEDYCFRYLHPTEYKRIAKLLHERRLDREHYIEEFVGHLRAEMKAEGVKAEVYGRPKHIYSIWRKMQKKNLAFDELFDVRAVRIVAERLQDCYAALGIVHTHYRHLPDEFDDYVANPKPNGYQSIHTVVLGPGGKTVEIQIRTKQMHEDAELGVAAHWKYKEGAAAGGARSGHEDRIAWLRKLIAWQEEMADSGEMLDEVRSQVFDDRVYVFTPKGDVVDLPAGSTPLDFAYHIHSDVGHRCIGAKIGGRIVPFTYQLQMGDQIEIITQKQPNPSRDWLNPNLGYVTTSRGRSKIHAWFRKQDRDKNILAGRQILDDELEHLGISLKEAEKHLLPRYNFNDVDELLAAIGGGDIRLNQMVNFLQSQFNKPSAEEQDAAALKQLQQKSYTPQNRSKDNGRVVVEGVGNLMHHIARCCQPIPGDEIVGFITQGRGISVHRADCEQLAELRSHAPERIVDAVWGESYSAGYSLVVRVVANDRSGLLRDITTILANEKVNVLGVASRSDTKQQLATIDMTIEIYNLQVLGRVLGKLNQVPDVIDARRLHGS

Escherichia coli = experiment: Inhibition of synthetic activity of Escherichia coli RelA C638F mutant at 1 to 10 mM
Summary of the method: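 Analogue was added at 1, 5 or 10 mM in duplicate lanes. The buffer was Tris–HCl pH 7.4 containing DTT, MgCl2, KCl and (NH4)2SO4. Reactions ran at room temperature and were stopped with formic acid.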

[3] = biological target: T1, Bifunctional (p)ppGpp synthase/hydrolase RelA (Streptococcus dysgalactiae subsp. equisimilis); experiment: Inhibition of Streptococcus equisimilis RelA catalytic site at 5 mM in presence of increasing concentration of ATP
[4] = biological target: T2, GTP pyrophosphokinase (Escherichia coli K-12); experiment: Inhibition of Escherichia coli RelA catalytic site at 5 mM in presence of increasing concentration of GTP
Summary of the method: (§1)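 The buffer was Tris–HCl pH 7.4 with DTT, MgCl2, KCl and (NH4)2SO4. Analogue was held at 5 mM while GTP or ATP was raised. Reactions ran 60 min at room temperature, were stopped with formic acid, and (p)ppGpp accumulation was the read-out.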

[5] = biological target: T1, Bifunctional (p)ppGpp synthase/hydrolase RelA (Streptococcus dysgalactiae subsp. equisimilis); experiment: Inhibition of synthetic activity of Streptococcus equisimilis RelA assessed as inhibition of (p)ppGpp accumulation at 0.5 mM after 5 mins
[6] = biological target: T2, GTP pyrophosphokinase (Escherichia coli K-12); experiment: Inhibition of synthetic activity of Escherichia coli RelA assessed as inhibition of (p)ppGpp accumulation at 0.1 to 0.5 mM after 60 mins
[7] = biological target: T2, GTP pyrophosphokinase (Escherichia coli K-12); experiment: Inhibition of synthetic activity of Escherichia coli RelA assessed as inhibition of (p)ppGpp accumulation at > 1 mM after 60 mins
[8] = system: T3, GTP pyrophosphokinase (Escherichia coli K-12), P0AG20 [G251E]; experiment: Inhibition of Escherichia coli RelA G251E mutant dissociation from ribosome at 1 to 10 mM after 4 hrs by chemiluminescence assay
T3 sequence (whole entry): T2 sequence (whole entry) with G251E
Summary of the method: (§2)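 Ribosomes were isolated through a 40% sucrose cushion from E. coli grown in LB at 37 °C. RelA plus ribosomes and analogue at 1–10 mM were centrifuged 4 h at 32,000 rpm, 4 °C, and split into soluble and ribosomal fractions. Ribosomal fractions were run on 12% SDS-PAGE, blotted to PVDF and probed with anti-His antibody (1:10,000).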

[9] = biological target: T2, GTP pyrophosphokinase (Escherichia coli K-12); experiment: Inhibition of Escherichia coli RelA dissociation from L11 mutated ribosome assessed as increase in bound protein at 1 to 10 mM after 4 hrs by chemiluminescence assay relative to control; summary of the method: as §2
[10] = biological target: T1, Bifunctional (p)ppGpp synthase/hydrolase RelA (Streptococcus dysgalactiae subsp. equisimilis); experiment: Inhibition of Streptococcus equisimilis RelA catalytic site at 5 mM in presence of increasing concentration of GTP
[11] = biological target: T2, GTP pyrophosphokinase (Escherichia coli K-12); experiment: Inhibition of Escherichia coli RelA dissociation from ribosome assessed as increase in bound protein at 1 to 10 mM after 4 hrs by chemiluminescence assay relative to control; summary of the method: as §2
[12] = biological target: T2, GTP pyrophosphokinase (Escherichia coli K-12); experiment: Inhibition of Escherichia coli RelA catalytic site at 5 mM in presence of increasing concentration of ATP; summary of the method: as §1

SMILES | inhibition [1] | inhibition [2] | other results
Nc1nc2c(ncn2[C@@H]2O[C@H](COP(=O)(O)CP(=O)(O)O)[C@@H](OP(=O)(O)CP(=O)(O)O)[C@H]2O)c(=O)[nH]1 | Active | Active | 
Nc1nc2c(ncn2[C@@H]2O[C@H](COP(=O)(O)CP(=O)(O)O)[C@@H](O)[C@H]2O)c(=O)[nH]1 | Active | Active | 
Nc1nc2c(ncn2[C@H]2C[C@H](OP(=O)(O)CP(=O)(O)O)[C@@H](COP(=O)(O)CP(=O)(O)O)O2)c(=O)[nH]1 | Active | Active | inhibition (Escherichia coli): Active; inhibition [3]: Active; inhibition [4]: inactive; inhibition [5]: > 50%; inhibition [6]: inactive; inhibition [7]: > 50%; inhibition [8]: inactive; inhibition [9]: inactive; inhibition [10]: inactive; fold change (FC) [11]: 3; inhibition [12]: Active
CC1(C)O[C@@H]2[C@H](O1)[C@@H](COP(=O)(O)CP(=O)(O)O)O[C@H]2n1cnc2c(=O)[nH]c(N)nc21 | Active | Active | 

The next lines start with results.

inhibition [1] | inhibition [2] | SMILES | other results
Active | Active | CC(C)C(=O)Nc1nc2c(ncn2[C@@H]2O[C@H](COP(=O)(O)CP(=O)(O)O)[C@@H](OP(=O)(O)CP(=O)(O)O)[C@H]2O[Si](C)(C)C(C)(C)C)c(=O)[nH]1 | 
Active | Active | CC(C)C(=O)Nc1nc2c(ncn2[C@@H]2O[C@H](COP(=O)(O)CP(=O)(O)O)[C@@H](OP(=O)(O)CP(=O)(O)O)[C@H]2O)c(=O)[nH]1 | 
Active | Active | Nc1nc2c(ncn2[C@H]2C[C@H](OP(=O)(O)CP(=O)(O)O)[C@@H](CO)O2)c(=O)[nH]1 | 
